Experimental data published in ChEMBL document CHEMBL4376840, “Application of Fluorine- and Nitrogen-Walk Approaches: Defining the Structural and Functional Diversity of 2-Phenylindole Class of Cannabinoid 1 Receptor Positive Allosteric Modulators” (J Med Chem, 2020).
Active and inactive are the calls of the source.

Assays:
Cannabinoid receptor 1 [1] = target: T1, Cannabinoid receptor 1 (Homo sapiens, UniProt P21554); test: Positive allosteric modulatory activity at human CB1R expressed in CHO-K1 cells assessed as increase in CP55940-induced inhibition of forskolin-stimulated cAMP production after 30 mins in presence of CP55940 at EC20 concentration by hit-hunter cAMP assay; type: functional, cell-based
T1 sequence (P21554 whole entry): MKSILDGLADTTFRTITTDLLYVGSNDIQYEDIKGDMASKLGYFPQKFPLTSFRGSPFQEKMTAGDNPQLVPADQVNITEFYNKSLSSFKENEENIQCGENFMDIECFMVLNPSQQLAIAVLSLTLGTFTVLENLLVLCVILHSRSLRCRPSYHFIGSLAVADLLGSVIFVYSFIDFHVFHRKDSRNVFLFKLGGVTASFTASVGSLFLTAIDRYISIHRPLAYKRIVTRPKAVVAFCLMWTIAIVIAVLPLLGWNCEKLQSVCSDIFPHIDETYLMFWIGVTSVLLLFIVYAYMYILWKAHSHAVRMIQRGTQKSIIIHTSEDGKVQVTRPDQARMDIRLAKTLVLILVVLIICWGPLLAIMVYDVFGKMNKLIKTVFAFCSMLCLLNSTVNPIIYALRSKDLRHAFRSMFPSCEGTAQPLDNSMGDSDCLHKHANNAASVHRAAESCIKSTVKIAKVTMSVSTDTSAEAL
Outline: (§1)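 Read-out was chemiluminescent cAMP detection, fit with a variable-slope 4-parameter regression. n = 1–3 independent experiments in duplicate.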

Cannabinoid receptor 1 [2] = target: T1, Cannabinoid receptor 1; test: Positive allosteric modulatory activity at human CB1R expressed in CHO-K1 cells assessed as increase in CP55940-induced inhibition of forskolin-stimulated cAMP production after 30 mins in presence of CP55940 at EC20 concentration by hit-hunter cAMP assay relative to control; type: functional, cell-based; outline: as §1
Cannabinoid receptor 1 [3] = target: Cannabinoid receptor 1 (Rattus norvegicus, UniProt P20272); test: Allosteric agonist activity at N-terminal GFP-tagged rat CB1R expressed in HEK293 cells assessed as inhibition of forskolin-induced cAMP production after 30 min by TR-FRET assay; type: functional, cell-based
Sequence of Cannabinoid receptor 1 (Rattus norvegicus, UniProt P20272) (P20272 whole entry): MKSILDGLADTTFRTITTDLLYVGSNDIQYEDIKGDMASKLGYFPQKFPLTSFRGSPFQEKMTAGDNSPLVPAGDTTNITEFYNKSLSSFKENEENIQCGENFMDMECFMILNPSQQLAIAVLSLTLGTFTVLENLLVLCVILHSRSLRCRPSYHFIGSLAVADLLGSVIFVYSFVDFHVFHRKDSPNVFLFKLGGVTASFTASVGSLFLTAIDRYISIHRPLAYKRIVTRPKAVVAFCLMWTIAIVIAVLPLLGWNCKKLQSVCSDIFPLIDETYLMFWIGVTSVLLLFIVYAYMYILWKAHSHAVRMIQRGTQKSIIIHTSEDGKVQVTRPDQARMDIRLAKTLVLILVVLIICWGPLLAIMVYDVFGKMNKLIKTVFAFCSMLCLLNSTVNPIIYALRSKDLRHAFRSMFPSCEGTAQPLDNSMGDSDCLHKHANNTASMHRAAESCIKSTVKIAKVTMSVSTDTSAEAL
Outline: (§2)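 HEK293 cells stably expressing N-terminal GFP-tagged rat CB1R were trypsin-EDTA dissociated and resuspended in HBSS with 0.1% BSA and 0.5mM IBMX at 500 cells/well. Cells got 5μM forskolin plus compound (1 pM – 10 μM) alone for 30 min. 4-parameter fit; Emin is the lower plateau. n ≥ 3, triplicate.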

[4] = target: Cannabinoid receptor 1 (Rattus norvegicus) (UniProt P20272); test: Allosteric agonist activity at N-terminal GFP-tagged rat CB1R expressed in HEK293 cells assessed as inhibition of forskolin-induced cAMP production by measuring cAMP accumulation at minimal level at higher concentrations after 30 min by TR-FRET assay relative to forskolin; type: functional, cell-based; outline: as §2
Sequence of Cannabinoid receptor 1 (Rattus norvegicus) (P20272 whole entry): as above

[5] = target: Cannabinoid receptor 1 (Rattus norvegicus) (UniProt P20272); test: (§3) Positive allosteric modulatory activity at N-terminal GFP-tagged rat CB1R receptor expressed in HEK293 cells assessed as increase in CP55940-induced inhibition of forskolin-induced cAMP accumulation by measuring Emax for cAMP accumulation at low concentrations of CP55940 at 0.03 microM after 30 mins by TR-FRET assay relative to forskolin; type: functional, cell-based
[6] = target: Cannabinoid receptor 1 (Rattus norvegicus) (UniProt P20272); test: as §3, with “concentration” for “concentrations”, “0.3” for “0.03”; type: functional, cell-based
Cannabinoid receptor 1 [7] = target: T1, Cannabinoid receptor 1; test: Displacement of [3H]SR141716A from human CB1R receptor expressed in CHO cell membranes after 2 hrs by liquid scintillation spectrometry analysis
Cannabinoid receptor 1 [8] = target: T1, Cannabinoid receptor 1; test: Displacement of [3H]CP55940 from human CB1R receptor expressed in CHO cell membranes after 60 mins by liquid scintillation spectrometry analysis
Cannabinoid receptor 1 [9] = target: T1, Cannabinoid receptor 1; test: Agonist activity at human CB1 receptor expressed in CHO cell membranes assessed as increase in G-protein coupling by measuring [35S]GTPgammaS binding after 90 mins in presence of [35S]GTPgammaS by liquid scintillation analysis relative to control; type: functional
Outline: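 [35S]GTPγS binding to G protein in membranes from CHO cells stably expressing human CB1R, with test compound given alone. Data fit to a variable-slope 4-parameter nonlinear regression. n = 4–6 independent experiments in duplicate.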

Cannabinoid receptor 1 [10] = target: T1, Cannabinoid receptor 1; test: Allosteric agonist activity at human CB1R expressed in CHO-K1 cells assessed as inhibition of forskolin-induced cAMP accumulation after 90 mins by hit-hunter cAMP assay; type: functional, cell-based
Outline: (§4)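 HitHunter CHO-K1 hCB1R cells (20,000/well) were held overnight in Opti-MEM with 1% FBS. They were then co-treated at 37°C with 10 μM forskolin plus compound alone (0.10 nM – 10 μM) for 90 min. Chemiluminescent cAMP detection followed (two 60-min room-temperature steps). Data as % forskolin, variable-slope 4-parameter fit; Emin is the lower plateau. n ≥ 6, triplicate.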

Cannabinoid receptor 1 [11] = target: T1, Cannabinoid receptor 1; test: Allosteric agonist activity at human CB1R expressed in CHO-K1 cells assessed as inhibition of forskolin-induced cAMP accumulation by measuring cAMP accumulation at minimal level at higher concentrations after 90 mins by hit-hunter cAMP assay relative to forskolin; type: functional, cell-based; outline: as §4
Cannabinoid receptor 1 [12] = target: T1, Cannabinoid receptor 1; test: Positive allosteric modulatory activity at human CB1R expressed in CHO-K1 cells assessed as increase in CP55940-induced inhibition of forskolin-induced cAMP accumulation by measuring cAMP accumulation at minimal level at higher concentration after 90 mins in presence of 100 nM CP55940 by hit-hunter cAMP assay relative to forskolin; type: functional, cell-based
Outline: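 Uses the HitHunter CHO-K1 hCB1R cAMP set-up above. […] Data normalized to % forskolin, 4-parameter fit. n ≥ 6, triplicate.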

Cannabinoid receptor 1 [13] = target: T1, Cannabinoid receptor 1; test: Allosteric agonist activity at human CB1R expressed in CHO-K1 cells assessed as increase in beta arrestin2 recruitment after 90 mins by pathhunter beta-arrestin assay; type: cell-based
Outline: (§5)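 PathHunter CHO-K1 hCB1R cells (20,000/well) were held overnight in Opti-MEM with 1% FBS. Compound alone (0.10 nM – 10 μM) was given at 37°C for 90 min, then detection solution for 60 min at room temperature and chemiluminescence was read.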

Cannabinoid receptor 1 [14] = target: T1, Cannabinoid receptor 1; test: Allosteric agonist activity at human CB1R expressed in CHO-K1 cells assessed as increase in beta arrestin2 recruitment after 90 mins by pathhunter beta-arrestin assay relative to CP55940; type: cell-based; outline: as §5
Mus musculus [15] = test: Effect on contralateral paw withdrawl threshold in CFA-induced mechanical allodynia CD1 mouse model at 0.1 to 30 mg/kg, ip measured every 3 hrs for 2 days post treatment by Von Frey test; type: ADME, organism-based; conditions: in vivo, 48 h
Outline: (§6)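 Mice received CFA injection into one paw. Mechanical paw withdrawal thresholds were measured in the injected (ipsilateral) and contralateral paws after i.p. compound at 0.1, 0.3, 1, 3, 10 or 30 mg/kg, compared with vehicle-treated groups at the same times.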

Mus musculus [16] = test: Antiallodynic activity against CFA-induced mechanical allodynia CD1 mouse model assessed as effect on ipsilateral paw withdrawal threshold at 0.3 mg/kg, ip measured every 3 hrs for 2 days post treatment by Von Frey test; type: functional, organism-based; outline: as §6
Mus musculus [17] = test: Antiallodynic activity against CFA-induced mechanical allodynia CD1 mouse model assessed as increase in ipsilateral paw withdrawal threshold at 30 mg/kg, ip by Von Frey test; type: functional, organism-based; conditions: TDE = time-dependent effect
Outline: (§7)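 Time course in the CFA model at 30 mg/kg i.p. Ipsilateral and contralateral mechanical paw withdrawal thresholds were followed from 30 min to 4 h post-injection in wild-type and CB1 knockout mice. Compared with vehicle by ANOVA and Bonferroni post hoc tests.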

Mus musculus [18] = test: Antiallodynic activity against CFA-induced mechanical allodynia CD1 mouse model assessed as increase in ipsilateral paw withdrawal threshold at 30 mg/kg, ip after 30 mins post treatment by Von Frey test; type: functional, organism-based; outline: as §7
Mus musculus [19] = test: Antiallodynic activity against CFA-induced mechanical allodynia CD1 mouse model assessed as effect on ipsilateral paw withdrawal threshold at 30 mg/kg, ip after 4 hrs post treatment by Von Frey test; type: functional, organism-based; outline: as §7
[20] = Toxicity in C57BL/6 mouse assessed as catalepsy at 0.1 to 10 mg/kg, ip after 5 mins by bar holding assay; type: organism-based; conditions: in vivo
Outline: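 Male C57BL/6 mice were given 0.1 – 10 mg/kg compound or vehicle (1:1:18 ethanol:cremaphor:saline). Catalepsy was assessed at 5 min as % MPE with a 60 sec maximum. n = 5–6.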

[21] = human, microsomes, 1 µM

Compound | EC50 (Cannabinoid receptor 1 [1]) | Emax (Cannabinoid receptor 1 [2]) | EC50 (Cannabinoid receptor 1 [3]) | Emin [4] | Emax [5] | Emax [6] | Ki (Cannabinoid receptor 1 [7]) | Ki (Cannabinoid receptor 1 [8]) | Emax (Cannabinoid receptor 1 [9]) | EC50 (Cannabinoid receptor 1 [10]) | Emin (Cannabinoid receptor 1 [11]) | Emin (Cannabinoid receptor 1 [12]) | EC50 (Cannabinoid receptor 1 [13]) | Emax (Cannabinoid receptor 1 [14]) | Activity (Mus musculus [15]) | Activity (Mus musculus [16]) | Activity (Mus musculus [17]) | Activity (Mus musculus [18]) | Activity (Mus musculus [19]) | Activity [20] | further results
O=[N+]([O-])CC(c1ccccc1F)c1c(-c2cccc(F)c2)[nH]c2cc(F)ccc12 (configuration not stated) | 28 nM | 93% | 27 nM | 32% | 58% | 32% | 4.8 nM | 88 nM | 81% | 4.3 nM | 4.2% | 9% | 1600 nM | 34% | Non-Toxic | inactive | Tde | Active | inactive | Non-Toxic | CLH [21]: 44.9 µL/min
O=[N+]([O-])CC(c1ccccc1F)c1c(-c2cccc(F)c2)[nH]c2c(F)cccc12 (configuration not stated) | 9.1 nM | 93% | 26 nM | 30% | 63% | 33% | 5.2 nM | 94 nM | 84% | 3.9 nM | 18% | 10% | > 10000 nM | 25% | Non-Toxic | inactive | Tde | Active | inactive | Non-Toxic | CLH [21]: 44.4 µL/min
